From ChEMBL document CHEMBL1122607, “Heterocyclic analogues of chlorcyclizine with potent hypolipidemic activity” (J Med Chem, 1984)

Test system: Rattus norvegicus
Assay: Hypolipidemic activity was measured as reduction in rat serum cholesterol after oral administration in male Wistar rats at 100 mg/(kg day)
Type: functional
Conditions: not given
Procedure, shortened: (§1)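 Cholesterol-fed rats given the test compound orally by gavage on the last 3 days, with controls receiving vehicle (0.5% tragacanth mucilage). After overnight starvation, rats were killed under CO2 3 h after the last dose and bled by cardiac puncture. Serum cholesterol and triglyceride were measured by autoanalyzer and expressed as percentage reduction from control levels, with Student's t test.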
`Cc1cnsc1C(c1ccc(C(C)C)cc1)N1CCN(CCCO)CC1` (stereo not given) showed a Reduction of 80%.
`Cc1noc(C)c1C(=C1CCNCC1)c1ccc(C(C)C)cc1` gave a Reduction of 89%.

Test system: Rattus norvegicus
Assay: Hypolipidemic activity was measured as reduction in rat serum triglyceride after oral administration in male Wistar rats at 30 mg / (kg day)
Type: functional
Conditions: not given
Procedure, shortened: as §1
For `Cc1ccc(C(c2cc(C)ns2)N2CCN(C)CC2)c(C)c1` (stereo not given), the Reduction was 31%.
Work on `CC(C)COc1ccccc1C(c1ccns1)N1CCN(C)CC1` (stereo not given) yielded a Reduction of 50%.
`CCCCCc1ccc(C(c2ccns2)N2CCN(C)CC2)cc1` (stereo not given) showed a Reduction of 23%.
`Cc1cnsc1C(c1ccc(C(C)C)cc1)N1CCN(CCCO)CC1` (stereo not given) showed a Reduction of 55%.
For `Cc1ccc(C(c2ccns2)N2CCN(C)CC2)cc1` (stereo not given), the Reduction was 9%.
For `CCCc1ccc(C(c2ccns2)N2CCN(C)CC2)cc1` (stereo not given), the Reduction was 34%.
`Cc1noc(C)c1C(=C1CCNCC1)c1ccc(C(C)C)cc1` showed a Reduction of 83%.
`Cc1cc(C(c2ccc(C(C)C)cc2)N2CCNCC2)sn1` (stereo in doubt; 33) gave a Reduction of 66%.

Test system: Rattus norvegicus
Assay: Hypolipidemic activity was measured as reduction in rat serum cholesterol after oral administration in male Wistar rats at 1 mg / (kg day)
Type: functional
Conditions: not given
Procedure, shortened: as §1
Work on `Cc1noc(C)c1C(=C1CCNCC1)c1ccc(C(C)C)cc1` yielded a Reduction of 6%.

Test system: Rattus norvegicus
Assay: Hypolipidemic activity was measured as reduction in rat serum triglyceride after oral administration in male Wistar rats at 10 mg / (kg day)
Type: functional
Conditions: not given
Procedure, shortened: as §1
For `CC(C)COc1ccccc1C(c1ccns1)N1CCN(C)CC1` (stereo not given), the Reduction was 15%.
In the case of `Cc1cnsc1C(c1ccc(C(C)C)cc1)N1CCN(CCCO)CC1` (stereo not given), the Reduction is reported as 48%.
Work on `CCCc1ccc(C(c2ccns2)N2CCN(C)CC2)cc1` (stereo not given) yielded a Reduction of 7%.
`Cc1noc(C)c1C(=C1CCNCC1)c1ccc(C(C)C)cc1` gave a Reduction of 46%.
Work on `Cc1cc(C(c2ccc(C(C)C)cc2)N2CCNCC2)sn1` (stereo in doubt; 33) yielded a Reduction of 38%.

Test system: Rattus norvegicus
Assay: Hypolipidemic activity was measured as reduction in rat serum triglyceride after oral administration in male Wistar rats at 200 mg / (kg day)
Type: functional
Conditions: not given
Procedure, shortened: as §1
For `COc1ccc(C(c2cc(C)ns2)N2CCN(C)CC2)cc1OC` (stereo not given), the Reduction was 4%.
In the case of `Cc1cc(C(c2ccccc2F)N2CCN(C)CC2)sn1` (stereo not given), the Reduction is reported as 57%.
For `COc1ccc(C(c2cc(C)ns2)N2CCN(C)CC2)cc1` (stereo not given), the Reduction was 23%.
Work on `Cc1cc(C(c2ccccc2)N2CCN(Cc3ccccc3)CC2)sn1` (stereo not given) yielded a Reduction of 56%.
With `Cc1ccc(C(c2cc(C)ns2)N2CCN(C)CC2)c(C)c1` (stereo not given) the Reduction was 52%.
`Cc1cc(C(N)c2ccc(C(C)C)cc2)sn1` (stereo not given) showed a Reduction of 9%.
Molecule `COc1cccc(C(c2cc(C)ns2)N2CCN(C)CC2)c1` (stereo not given) has a Reduction of 2%.
In the case of `CC(C)COc1ccccc1C(c1ccns1)N1CCN(C)CC1` (stereo not given), the Reduction is reported as 85%.
With `CN1CCN(C(c2ccccc2Cl)c2nccn2C)CC1` (stereo not given) the Reduction was 64%.
In the case of `CCCCCc1ccc(C(c2ccns2)N2CCN(C)CC2)cc1` (stereo not given), the Reduction is reported as 85%.
With `Cc1ccc(C(c2ccns2)N2CCN(C)CC2)cc1` (stereo not given) the Reduction was 36%.
In the case of `CCCc1ccc(C(c2ccns2)N2CCN(C)CC2)cc1` (stereo not given), the Reduction is reported as 86%.

Test system: Rattus norvegicus
Assay: Hypolipidemic activity was measured as reduction in rat serum triglyceride after oral administration in male Wistar rats at 3 mg / (kg day)
Type: functional
Conditions: not given
Procedure, shortened: as §1
For `Cc1cnsc1C(c1ccc(C(C)C)cc1)N1CCN(CCCO)CC1` (stereo not given), the Reduction was 17%.
Molecule `CCCc1ccc(C(c2ccns2)N2CCN(C)CC2)cc1` (stereo not given) has a Reduction of 18%.
`Cc1noc(C)c1C(=C1CCNCC1)c1ccc(C(C)C)cc1` showed a Reduction of 6%.
Molecule `Cc1cc(C(c2ccc(C(C)C)cc2)N2CCNCC2)sn1` (stereo in doubt; 33) has a Reduction of 26%.

Test system: Rattus norvegicus
Assay: Minimum effective dose (MED) is the dose (mg/kg)that cause significant reduction in serum cholesterol of 30% compared to concurrent controls.
Type: functional
Set-up: unit: mg/kg
Conditions: not given
Procedure, shortened: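 MED was calculated from the log dose/response curve as the dose giving a statistically significant 30% fall in serum cholesterol versus concurrent controls. Measured in the 3-day oral cholesterol-fed rat screen, or in a 2-week test: groups of eight young male Wistar rats on cholesterol/cholic acid-supplemented or normal diet, dosed orally by gavage daily for 14 days, vehicle 0.5% tragacanth mucilage.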
Work on `CC(C)COc1ccccc1C(c1ccns1)N1CCN(C)CC1` (stereo not given) yielded an MED of 18.
`Cc1cnsc1C(c1ccc(C(C)C)cc1)N1CCN(CCCO)CC1` (stereo not given) showed an MED of 5.
`CCCc1ccc(C(c2ccns2)N2CCN(C)CC2)cc1` (stereo not given) gave an MED of 3.
`Cc1cc(C(c2ccc(C(C)C)cc2)N2CCNCC2)sn1` (stereo in doubt; 33) showed an MED of 8.

Test system: Rattus norvegicus
Assay: Hypolipidemic activity was measured as reduction in rat serum cholesterol after oral administration in male Wistar rats at 3 mg / (kg day)
Type: functional
Conditions: not given
Procedure, shortened: as §1
With `Cc1cnsc1C(c1ccc(C(C)C)cc1)N1CCN(CCCO)CC1` (stereo not given) the Reduction was 19%.
`CCCc1ccc(C(c2ccns2)N2CCN(C)CC2)cc1` (stereo not given) gave a Reduction of 31%.
Molecule `Cc1noc(C)c1C(=C1CCNCC1)c1ccc(C(C)C)cc1` has a Reduction of 44%.
With `Cc1cc(C(c2ccc(C(C)C)cc2)N2CCNCC2)sn1` (stereo in doubt; 33) the Reduction was 2%.

Test system: Rattus norvegicus
Assay: Hypolipidemic activity was measured as reduction in rat serum triglyceride after oral administration in male Wistar rats at 100 mg / (kg day)
Type: functional
Conditions: not given
Procedure, shortened: as §1
Work on `Cc1noc(C)c1C(c1ccc(C(C)C)cc1)N1CC[N+](C)(C)CC1` (stereo not given) yielded a Reduction of 28%.
`Cc1cc(C(c2ccc(C(C)C)cc2)N2CCCCC2)sn1` (stereo not given) showed a Reduction of 1%.
`Cc1cnsc1C(c1ccc(C(C)C)cc1)N1CCN(CCCO)CC1` (stereo not given) showed a Reduction of 78%.
`Cc1noc(C)c1C(=C1CCNCC1)c1ccc(C(C)C)cc1` gave a Reduction of 89%.

Test system: Rattus norvegicus
Assay: Hypolipidemic activity was measured as reduction in rat serum cholesterol after oral administration in male Wistar rats at 10 mg / (kg day)
Type: functional
Conditions: not given
Procedure, shortened: as §1
For `CC(C)COc1ccccc1C(c1ccns1)N1CCN(C)CC1` (stereo not given), the Reduction was 1%.
`Cc1cnsc1C(c1ccc(C(C)C)cc1)N1CCN(CCCO)CC1` (stereo not given) showed a Reduction of 63%.
Molecule `CCCc1ccc(C(c2ccns2)N2CCN(C)CC2)cc1` (stereo not given) has a Reduction of 48%.
In the case of `Cc1noc(C)c1C(=C1CCNCC1)c1ccc(C(C)C)cc1`, the Reduction is reported as 65%.
In the case of `Cc1cc(C(c2ccc(C(C)C)cc2)N2CCNCC2)sn1` (stereo in doubt; 33), the Reduction is reported as 43%.

Test system: Rattus norvegicus
Assay: Hypolipidemic activity was measured as reduction in rat serum cholesterol after oral administration in male Wistar rats at 200 mg / (kg day)
Type: functional
Conditions: not given
Procedure, shortened: as §1
Work on `COc1ccc(C(c2cc(C)ns2)N2CCN(C)CC2)cc1OC` (stereo not given) yielded a Reduction of 7%.
For `Cc1cc(C(c2ccccc2F)N2CCN(C)CC2)sn1` (stereo not given), the Reduction was 25%.
Molecule `COc1ccc(C(c2cc(C)ns2)N2CCN(C)CC2)cc1` (stereo not given) has a Reduction of 0%.
In the case of `Cc1cc(C(c2ccccc2)N2CCN(Cc3ccccc3)CC2)sn1` (stereo not given), the Reduction is reported as 26%.
`Cc1ccc(C(c2cc(C)ns2)N2CCN(C)CC2)c(C)c1` (stereo not given) gave a Reduction of 56%.
Work on `Cc1cc(C(N)c2ccc(C(C)C)cc2)sn1` (stereo not given) yielded a Reduction of 34%.
With `COc1cccc(C(c2cc(C)ns2)N2CCN(C)CC2)c1` (stereo not given) the Reduction was 3%.
For `CC(C)COc1ccccc1C(c1ccns1)N1CCN(C)CC1` (stereo not given), the Reduction was 85%.
With `CN1CCN(C(c2ccccc2Cl)c2nccn2C)CC1` (stereo not given) the Reduction was 53%.
`CCCCCc1ccc(C(c2ccns2)N2CCN(C)CC2)cc1` (stereo not given) showed a Reduction of 87%.
Work on `Cc1ccc(C(c2ccns2)N2CCN(C)CC2)cc1` (stereo not given) yielded a Reduction of 30%.
For `CCCc1ccc(C(c2ccns2)N2CCN(C)CC2)cc1` (stereo not given), the Reduction was 82%.

Test system: Rattus norvegicus
Assay: Hypolipidemic activity was measured as reduction in rat serum triglyceride after oral administration in male Wistar rats at 1 mg / (kg day)
Type: functional
Conditions: not given
Procedure, shortened: as §1
`Cc1noc(C)c1C(=C1CCNCC1)c1ccc(C(C)C)cc1` gave a Reduction of 41%.

Test system: Rattus norvegicus
Assay: Hypolipidemic activity was measured as reduction in rat serum cholesterol after oral administration in male Wistar rats at 100 mg / (kg day)
Type: functional
Conditions: not given
Procedure, shortened: as §1
Molecule `Cc1noc(C)c1C(c1ccc(C(C)C)cc1)N1CC[N+](C)(C)CC1` (stereo not given) has a Reduction of 1%.
`Cc1cc(C(c2ccc(C(C)C)cc2)N2CCCCC2)sn1` (stereo not given) gave a Reduction of 16%.

Test system: not listed separately
Assay: The therapeutic safety margin (TSM) is the ratio of the minimum lethal dose (mg/kg)to the MED
Type: ADME, organism-based
Conditions: in vivo
Procedure, shortened: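 Young male Wistar rats, eight per group, on cholesterol/cholic acid-supplemented or normal diet; graded oral gavage doses daily for 14 days; vehicle controls (0.5% tragacanth mucilage). Mortalities recorded to give the minimum lethal daily dose. After overnight fasting, serum cholesterol assayed by autoanalyzer. MED is the dose giving a significant (t test) 30% cholesterol fall, from the log dose/response curve. TSM = minimum lethal dose/MED.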
Work on `Cc1cnsc1C(c1ccc(C(C)C)cc1)N1CCN(CCCO)CC1` (stereo not given) yielded a therapeutic safety margin (minimum lethal dose / MED) of 20.
Molecule `CCCc1ccc(C(c2ccns2)N2CCN(C)CC2)cc1` (stereo not given) has a therapeutic safety margin (minimum lethal dose / MED) of 20.
For `Cc1cc(C(c2ccc(C(C)C)cc2)N2CCNCC2)sn1` (stereo in doubt; 33), the therapeutic safety margin (minimum lethal dose / MED) was under 10.

Test system: Rattus norvegicus
Assay: Hypolipidemic activity was measured as reduction in rat serum cholesterol after oral administration in male Wistar rats at 30 mg / (kg day)
Type: functional
Conditions: not given
Procedure, shortened: as §1
In the case of `Cc1ccc(C(c2cc(C)ns2)N2CCN(C)CC2)c(C)c1` (stereo not given), the Reduction is reported as 1%.
In the case of `CC(C)COc1ccccc1C(c1ccns1)N1CCN(C)CC1` (stereo not given), the Reduction is reported as 49%.
`CCCCCc1ccc(C(c2ccns2)N2CCN(C)CC2)cc1` (stereo not given) gave a Reduction of 26%.
`Cc1cnsc1C(c1ccc(C(C)C)cc1)N1CCN(CCCO)CC1` (stereo not given) showed a Reduction of 75%.
With `Cc1ccc(C(c2ccns2)N2CCN(C)CC2)cc1` (stereo not given) the Reduction was 4%.
With `CCCc1ccc(C(c2ccns2)N2CCN(C)CC2)cc1` (stereo not given) the Reduction was 65%.
`Cc1noc(C)c1C(=C1CCNCC1)c1ccc(C(C)C)cc1` showed a Reduction of 83%.
Molecule `Cc1cc(C(c2ccc(C(C)C)cc2)N2CCNCC2)sn1` (stereo in doubt; 33) has a Reduction of 67%.
